# A selection: hits, their analogues and other compounds. The true share with any hit is near 3.8%.
# KCNK3 block: human KCNK3 channel inhibition, primary screen; O14649; CHO-KCNK3 thallium flux, FluxOR fluorescence; stronger effect = lower value; B-score at 10 µM; 340,000 compounds, 0.84% hits;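 active = B-score under library mean minus 4 SD, starting fluorescence ratio at most library mean plus 5 SD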;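 note: more negative B-score means stronger inhibition of thallium flux through KCNK3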
# hERG rescue: hERG (human) protection from proarrhythmic block; Q12809; CHO-hERG, FluxOR thallium flux, dofetilide IC70 present; activation (rescue from dofetilide block), less the hit threshold, % at 10 µM; 310,000 compounds, 0.51% hits;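 active = activation above the mean of controls blocked by dofetilide plus 5 SD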;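 note: thallium influx through hERG after potassium depolarization seen as dye fluorescence rise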
# Target sequence (Q12809 whole entry, looked up): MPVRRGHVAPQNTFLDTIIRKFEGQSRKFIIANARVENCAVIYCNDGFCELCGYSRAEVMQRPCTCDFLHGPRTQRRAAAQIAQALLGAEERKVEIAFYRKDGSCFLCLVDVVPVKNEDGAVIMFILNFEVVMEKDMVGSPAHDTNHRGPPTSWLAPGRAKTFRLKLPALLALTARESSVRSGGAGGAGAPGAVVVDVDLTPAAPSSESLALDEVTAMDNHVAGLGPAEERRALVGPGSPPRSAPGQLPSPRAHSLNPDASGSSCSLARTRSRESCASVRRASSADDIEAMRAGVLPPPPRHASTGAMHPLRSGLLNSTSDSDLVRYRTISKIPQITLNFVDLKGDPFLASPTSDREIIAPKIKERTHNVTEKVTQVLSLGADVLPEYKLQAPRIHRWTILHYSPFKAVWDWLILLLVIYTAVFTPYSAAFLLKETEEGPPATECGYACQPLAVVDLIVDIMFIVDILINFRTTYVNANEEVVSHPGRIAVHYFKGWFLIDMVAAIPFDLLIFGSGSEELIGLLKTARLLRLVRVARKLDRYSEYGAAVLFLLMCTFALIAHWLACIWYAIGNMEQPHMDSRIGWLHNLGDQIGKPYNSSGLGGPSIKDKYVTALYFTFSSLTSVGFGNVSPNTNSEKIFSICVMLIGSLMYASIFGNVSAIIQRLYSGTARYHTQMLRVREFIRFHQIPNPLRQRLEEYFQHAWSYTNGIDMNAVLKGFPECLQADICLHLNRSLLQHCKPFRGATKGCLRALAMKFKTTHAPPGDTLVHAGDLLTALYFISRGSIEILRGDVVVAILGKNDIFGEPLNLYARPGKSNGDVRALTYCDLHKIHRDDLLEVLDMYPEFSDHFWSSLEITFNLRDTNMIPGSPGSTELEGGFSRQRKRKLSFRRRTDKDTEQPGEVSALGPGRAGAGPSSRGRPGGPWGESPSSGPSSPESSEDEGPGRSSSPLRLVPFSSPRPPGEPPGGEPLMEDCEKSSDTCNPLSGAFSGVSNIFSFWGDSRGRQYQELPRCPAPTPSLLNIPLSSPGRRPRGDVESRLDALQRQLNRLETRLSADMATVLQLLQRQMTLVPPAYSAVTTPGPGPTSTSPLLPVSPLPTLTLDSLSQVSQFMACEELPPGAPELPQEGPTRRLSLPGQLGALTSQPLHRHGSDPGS
# KCNQ1 pot: human KCNQ1 channel potentiation or activation | B-score at 10 µM | AID 2648 | P51787 | 310,000 compounds, 0.35% hits | CHO-K1 KCNQ1, thallium flux FluxOR fluorescence; stronger effect = higher value;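 active = fluorescence ratio B-score, a plate-corrected score, at least three library SD, with initial intensity B-score within 5 SD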
#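 assay system = KCNQ1-transfected CHO-K1 cells | medium = assay buffer with matched DMSO | probe or stimulus = depolarizing K+/Tl+ stimulus, K2SO4 and Tl2SO4 each 12.5 mM in 5x stock | dosing = single dose | incubation = dye 90 min, compound 20 min, room temperature | detection = kinetic FluxOR fluorescence, 10 s baseline plus 110 s post-stimulus | evaluation = ratio B score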
# KCNQ1 block: inhibitors of human KCNQ1 potassium channel; B-score at 10 µM; 310,000 compounds, 1.3% hits; CHO-K1 KCNQ1, FluxOR thallium flux fluorescence; stronger effect = higher value; AID 2642;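 active = compounds whose thallium flux B-score, printed positive for inhibition, exceeds three library SD while starting fluorescence stays within three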;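 note: channel opened by potassium depolarization with thallium stimulus after 20 min compound exposure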
# Kir21 block: blocks the mouse Kir2.1 inward-rectifier potassium channel | P35561 | HEK293-Kir2.1, FluxOR thallium flux fluorescence; stronger effect = lower value | B-score at 10 µM | 310,000 compounds, 0.85% hits | AID 1672;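 active = fluorescence ratio B-score at or below minus 3 SD of library scores, with starting-brightness B-score within 2 SD, cut at about -4.2 in these data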;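 note: channel flux triggered by added potassium and thallium sulfate stimulus; B-score of peak minus minimum fluorescence over baseline after thallium stimulus; more negative B-score means stronger Kir2.1 block with less thallium influx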
# KCNK9 block: blocks the human KCNK9 two-pore domain potassium channel; AID 488922; HEK293 KCNK9, FluxOR thallium flux fluorescence; stronger effect = lower value; Q9NPC2; 310,000 compounds, 1.2% hits; B-score at 10 µM;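 active = ratio B-score over 3 SD below the library mean, with starting fluorescence within 5 SD of its mean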;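 note: negative B-score means less thallium flux so channel inhibition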
# Active calls of the source: *; i = inactive; x = not tested or not shown.
SMILES,KCNK3 block,hERG rescue,KCNQ1 pot,KCNQ1 block,Kir21 block,KCNK9 block
CC(Oc1ccc(F)cc1)C(=O)Nc1cc(S(=O)(=O)N2CCCCC2)ccc1N1CCOCC1 (configuration not stated),i,-9.5,i,i,1.44,i
CCOc1ccccc1NC(=O)C(OC(=O)c1ccccc1O)c1ccccc1 (configuration not stated),i,-6.7,i,i,-1.61,i
NS(=O)(=O)c1cccc(NC(=O)c2cccs2)c1,i,-6.0,i,i,-1.32,i
CCNC(=S)N(CCc1c(C)[nH]c2ccc(Cl)cc12)Cc1ccco1,i,-36.5,i,i,-3.34,i
Cc1ccc(C)c(N(CC(=O)NCCSCc2ccco2)S(C)(=O)=O)c1,i,-3.4,i,i,1.17,i
O=C1c2cccc3c([N+](=O)[O-])ccc(c23)C(=O)N1c1ccccn1,i,-13.6,i,i,-2.51,-6.59*
O=c1cc(C(F)(F)F)[nH]c2c(OC(F)(F)F)cccc12,i,-10.8,i,i,-0.07,i
C=CCN1CCN(C(CCC)c2nnnn2Cc2ccco2)CC1 (configuration not stated),i,-13.5,i,i,-0.24,i
CC(C)CC(COCc1ccc(C(F)(F)F)cc1)N1CCN(C(=O)c2ccc(C(F)(F)F)cc2)CCC1=O (configuration not stated),i,-3.9,i,i,0.14,-7.13*
COc1ccccc1-c1nnc(SCC(=O)Nc2nc(-c3ccccc3)cs2)n1C,i,6.1*,i,i,0.05,i
Cc1cccc(NCc2ccccc2OCc2ccccc2F)c1,i,-12.9,i,9*,-0.06,-7.46*
CCN(Cc1ccccc1)c1ccc(/C=N/N=C(N)N)cc1,i,-40.8,i,i,-13.9*,i
Cc1ccccc1OCc1nnc(SCC(=O)Nc2ccc3nc(SCC(=O)Nc4ccccc4)sc3c2)n1C,i,-10.1,i,i,-1.58,i
OC(CNCC(c1ccco1)N1CCCCC1)c1ccccc1 (configuration not stated),i,5.9*,i,i,-2.67,i
CCCc1sc(N)nc1-c1ccc(Cl)cc1,i,-5.9,i,i,-4.33*,i
Cc1ccc(S(=O)(=O)NCc2ccc(C(=O)NCCCN3CCC(Cc4ccccc4)CC3)cc2)cc1,i,-21.5,i,6*,-3.89,i
Cc1c(OCC(=O)NCCCn2ccnc2)ccc2c3c(c(=O)oc12)CCC3,i,-10.7,i,i,-0.45,i
Cn1c(CNc2nc(-c3ccccc3)cs2)nnc1SCC(=O)OC1CCCCC1,i,-10.9,i,i,-5.36*,i
COC(=O)CN(c1nc(C)cc(OC)n1)S(=O)(=O)c1ccccc1,i,-3.3,i,i,-3.16,i
Clc1ccc(C(c2ccccc2)N2CCN(c3ccccn3)CC2)cc1 (configuration not stated),i,-9.1,i,i,-1.94,-7.26*
COc1cc(CSC)nc(-c2ccccc2)n1,i,-6.4,i,i,0.34,i
CN(CCC#N)C(=O)COC(=O)c1ccc2c(c1)C(=O)N(C1CCCCC1)C2=O,i,-6.2,i,i,-0.16,i
Oc1ccc(C(=Nc2ccccc2)c2ccccc2)c(O)c1,i,x,x,x,x,x
Oc1ccc(N=Nc2nc(-c3ccccc3)c(-c3ccccc3)[nH]2)cc1,i,-21.7,i,i,0.4,-7.38*
COCCSc1ccccc1C(=O)NCc1cccnc1,i,-12.5,i,i,0.71,i
COc1cc2c(c(O)c1OC)-c1c(cc(OC)c(OC)c1O)[C@@H](OC(=O)c1ccccc1)[C@@](C)(O)[C@@H](C)[C@@H]2OC(C)=O,x,4.7*,i,i,-0.22,i
CNC(=S)N1C2CCCC1CC(NC(=O)c1ccc(F)cc1)C2 (configuration not stated),i,0.6,i,i,0.03,i
CCC/C=C(\CCC)C(NC(=O)OCC(C)C)c1ccc(C(=O)OC)cc1 (configuration not stated),i,-8.0,i,9*,1.05,i
COCc1c(Br)c(C)nc2sc3c(=O)[nH]nnc3c12,i,-8.2,i,i,-0.33,i

# Assay outcomes from PubChem.
